Experimental data reported in ChEMBL document CHEMBL1138845, “Design of non-nucleoside inhibitors of HIV-1 reverse transcriptase with improved drug resistance properties. 2” (J Med Chem, 2004).

Experiments:
[1] = tested on: HeLa; test: Inhibitory concentration against human immunodeficiency virus type 1 (with V106A/Y181C resistant mutation) was determined in HeLa-CD4 MAGI assay; format: functional, cell-based
How it was run: (§1)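 Tested against a panel of recombinant, isogenic HIV-1 viruses, wild type and NNRTI-resistant strains carrying engineered single or double RT mutations. The readout was IC50.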

[2] = tested on: Human immunodeficiency virus 1; test: Inhibitory concentration against wild type human immunodeficiency virus type 1 was determined by recombinant virus assay; format: functional, organism-based
How it was run: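 Isogenic recombinant HIV-1 carrying wild-type RT, tested in parallel with a panel of NNRTI-resistant RT mutants built on the same background; activity reported as IC50.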

[3] = tested on: HeLa; test: Inhibitory concentration against human immunodeficiency virus type 1 (with V108I/Y181C resistant mutation) was determined in HeLa-CD4 MAGI assay; format: functional, cell-based; how it was run: as §1
[4] = tested on: MT4; test: Ratio of cytotoxic concentration to that of inhibitory concentration as selectivity index was determined by MT-4 assay; format: functional, Homo sapiens
How it was run: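 Index is the IC50 in uninfected MT4 cells divided by the antiviral IC50 in MT4 cells infected with wild-type HIV-1 or the nevirapine-resistant strain carrying RT mutation Y181C.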

[5] = tested on: HeLa; test: Inhibitory concentration against human immunodeficiency virus type 1 (with V106A resistant mutation) was determined in HeLa-CD4 MAGI assay; format: functional, cell-based; how it was run: as §1
[6] = tested on: HeLa; test: Inhibitory concentration against human immunodeficiency virus type 1 (with K103N/Y181C resistant mutation) was determined in HeLa-CD4 MAGI assay; format: functional, cell-based; how it was run: as §1
[7] = tested on: HeLa; test: Inhibitory concentration against human immunodeficiency virus type 1 (with G190A resistant mutation) was determined in HeLa-CD4 MAGI assay; format: functional, cell-based; how it was run: as §1
[8] = tested on: HeLa; test: Inhibitory concentration against human immunodeficiency virus type 1 (with K103N/V108I resistant mutation) was determined in HeLa-CD4 MAGI assay; format: functional, cell-based; how it was run: as §1
[9] = tested on: HeLa; test: Inhibitory concentration against human immunodeficiency virus type 1 (with K103N resistant mutation) was determined in HeLa-CD4 MAGI assay; format: functional, cell-based; how it was run: as §1
[10] = tested on: HeLa; test: Inhibitory concentration against human immunodeficiency virus type 1 (with K103N/G190A resistant mutation) was determined in HeLa-CD4 MAGI assay; format: functional, cell-based; how it was run: as §1
[11] = tested on: MT4; test: Inhibitory concentration against nevirapine resistant strain (with Y181C mutation in HIV-1 RT gene) of human immunodeficiency virus type 1 was determined by MT-4 assay; format: functional, cell-based
[12] = tested on: HeLa; test: Inhibitory concentration against human immunodeficiency virus type 1 (with Y188C resistant mutation) was determined in HeLa-CD4 MAGI assay; format: functional, cell-based; how it was run: as §1
[13] = tested on: MT4; test: Inhibitory concentration against wild type human immunodeficiency virus type 1 was determined by MT-4 assay; format: functional, cell-based
[14] = tested on: HeLa; test: Inhibitory concentration against human immunodeficiency virus type 1 (with V108I resistant mutation) was determined in HeLa-CD4 MAGI assay; format: functional, cell-based; how it was run: as §1
[15] = tested on: HeLa; test: Inhibitory concentration against human immunodeficiency virus type 1 (with Y181C resistant mutation) was determined in HeLa-CD4 MAGI assay; format: functional, cell-based; how it was run: as §1

| SMILES | IC50 [1] | IC50 [2] | IC50 [3] | Ratio [4] | IC50 [5] | IC50 [6] | IC50 [7] | IC50 [8] | IC50 [9] | IC50 [10] | IC50 [11] | IC50 [12] | IC50 [13] | IC50 [14] | IC50 [15] |
| --- | --- | --- | --- | --- | --- | --- | --- | --- | --- | --- | --- | --- | --- | --- | --- |
| CCCc1c(O)nc2ccc(OC(F)(F)F)cc2c1OC1CCCC1 | > 2000 nM | 270 nM | > 2000 nM | >40000 | > 2000 nM | > 2000 nM | 47 nM | > 2000 nM | > 2000 nM | > 2000 nM | 2500 nM | 360 nM | 380 nM | 300 nM | 990 nM |
| CC(C)Cc1c(O)nc2ccc(Cl)cc2c1OC1CCCC1 | > 2000 nM | 150 nM | 1100 nM | >40000 | 1500 nM | > 2000 nM | 42 nM | > 2000 nM | > 2000 nM | > 2000 nM | 1600 nM | 59 nM | 52 nM | 280 nM | 37 nM |
| CCCc1c(O)nc2ccc(F)cc2c1OC1CCCC1 | > 2000 nM | 150 nM | > 2000 nM | >40000 | > 2000 nM | > 2000 nM | 370 nM | > 2000 nM | > 2000 nM | > 2000 nM | 1300 nM | 42 nM | 150 nM | 350 nM | 1800 nM |
| CCCc1c(O)nc2ccc(Br)cc2c1OC1CCCC1 | > 2000 nM | 49 nM | 520 nM | >40000 | 430 nM | > 2000 nM | 32 nM | > 2000 nM | > 2000 nM | > 2000 nM | 1700 nM | 9 nM | 120 nM | 120 nM | > 2000 nM |
| CCCc1c(O)nc2ccccc2c1OC1CCCC1 | > 2000 nM | 350 nM | > 2000 nM | >40000 | > 2000 nM | > 2000 nM | 270 nM | > 2000 nM | > 2000 nM | > 2000 nM | 3900 nM | 180 nM | 380 nM | 1220 nM | 630 nM |
| CCC(C)c1c(O)nc2ccc(Cl)cc2c1OC1CCCC1 (stereo unspecified) | ~2000 nM | 9.3 nM | > 2000 nM | >40000 | > 2000 nM | > 2000 nM | ~2000 nM | > 2000 nM | 970 nM | > 2000 nM | 290 nM | 670 nM | 9 nM | 1100 nM | 320 nM |
| CCCc1c(O)nc2ccc(Cl)cc2c1OC1CCCC1 | > 2000 nM | 60 nM | 670 nM | >40000 | 270 nM | > 2000 nM | 25 nM | > 2000 nM | > 2000 nM | > 2000 nM | 1700 nM | 31 nM | 96 nM | 200 nM | > 2000 nM |
| CCCc1c(O)nc2ccc(OC)cc2c1OC1CCCC1 | > 2000 nM | 420 nM | > 2000 nM | >40000 | > 2000 nM | > 2000 nM | 710 nM | > 2000 nM | > 2000 nM | > 2000 nM | 24000 nM | 160 nM | 1010 nM | 540 nM | 710 nM |
| CCc1c(O)nc2ccc(Cl)cc2c1OC1CCCC1 | ~1000 nM | 72 nM | 780 nM | >40000 | > 2000 nM | > 2000 nM | 12 nM | > 2000 nM | > 2000 nM | 640 nM | 1020 nM | 54 nM | 78 nM | 260 nM | 6 nM |
| CC(C)c1c(OC#CC2CC2)c2cc(F)ccc2[nH]c1=O | 220 nM | 10 nM | 11 nM | 16000 | 150 nM | 620 nM | 5 nM | 720 nM | 400 nM | 100 nM | 25 nM | 23 nM | – | 26 nM | 15 nM |
| CCCc1c(O)nc2ccc(C)cc2c1OC1CCCC1 | > 2000 nM | 400 nM | > 2000 nM | >40000 | > 2000 nM | > 2000 nM | 150 nM | > 2000 nM | > 2000 nM | > 2000 nM | 6400 nM | 240 nM | 970 nM | 710 nM | 410 nM |
| CCCc1c(O)nc2ccc(F)c([N+](=O)[O-])c2c1OCC1CCC1 | 1000 nM | 1100 nM | > 2000 nM | >8000 | > 2000 nM | > 2000 nM | 540 nM | > 2000 nM | > 2000 nM | > 2000 nM | 1800 nM | 250 nM | 1200 nM | ~1000 nM | > 2000 nM |
| CC(C)Nc1cccnc1N1CCN(C(=O)c2cc3cc(NS(C)(=O)=O)ccc3[nH]2)CC1 [DELAVIRDINE] | 10000 nM | 159 nM | 10000 nM | – | 870 nM | 1250 nM | 35 nM | 3400 nM | 2650 nM | 8000 nM | – | 124 nM | – | 97 nM | – |
| O=C1Nc2ccc(Cl)cc2[C@@](C#CC2CC2)(C(F)(F)F)O1 [EFAVIRENZ] | 3 nM | – | 3 nM | – | 1 nM | 43 nM | 7 nM | – | 23 nM | 552 nM | – | 1 nM | – | – | 2 nM |
| Cc1ccnc2c1NC(=O)c1cccnc1N2C1CC1 [NEVIRAPINE] | > 10000 nM | 89 nM | > 10000 nM | – | ~10000 nM | > 50000 nM | > 10000 nM | – | – | – | – | – | – | – | > 10000 nM |
